The subject of series [1] is adrenal cortisol production. The experiment in a line: ACTH stimulation test, serum cortisol by radioimmunoassay. Conditions: ± SEM. Type of series: in vivo, dog. In outline:
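Dogs: 5 healthy controls and 10 previously diagnosed with hyperadrenocorticism. Each dog had two ACTH stimulation tests, one with a reference tetracosactrin product (0.04 mL/kg IV) and one with the test ACTH preparation (0.08 mL/kg IV). Blood was drawn just before injection and 60 minutes after. Serum cortisol was measured by validated radioimmunoassay and reported as mean ± SEM.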

The test system of series [2] is beagles with and without MVMD. The series can be described thus: Dobutamine stress echocardiography in beagles with mitral valve disease. Type of series: in vivo, dog.
The test system of the next series is healthy dogs. The series can be described thus: Endoscopy of upper gastrointestinal tract after 28 days of therapy. The class given is in vivo, dog. Conditions: day 28; PO daily. Put shortly: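 Fifteen healthy dogs were randomized to five PO regimens for 28 days: aspirin 2 mg/kg/d, clopidogrel 2–3 mg/kg/d, prednisone 2 mg/kg/d, prednisone plus aspirin, or prednisone plus clopidogrel. The upper gastrointestinal tract was then assessed.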

The subject of series [3] is dogs with hypoadrenocorticism. Type of series: in vivo, dog.
Series [4] deals with canine osteosarcoma cell lines. The experiment in a line: Combination with MCT1/4 small molecule inhibitors in canine osteosarcoma cells. Type of series: cell-based, dog.
Series [5] has as its system dogs with gastrointestinal stromal tumors. The series can be described thus: Retrospective evaluation of toceranib in canine GIST. The class given is in vivo, dog.
In series [6] the test system is healthy purpose-bred dogs. The experiment in a line: Isoglycemic clamp in healthy dogs. The class given is in vivo, dog. The note with it: 2.4 nmol/kg SC.
In another series the test system is platelet function. The experiment in a line: PFA-100 closure time, antiplatelet responder status. The class given is in vivo, dog. In outline:
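Fifteen healthy dogs received PO aspirin 2 mg/kg/d, clopidogrel 2–3 mg/kg/d, or either drug combined with prednisone 2 mg/kg/d for 28 days. Responders were defined by PFA closure time: above 300 sec for aspirin, or more than 30% above baseline for clopidogrel. Responder status was compared among groups by Fisher's exact test, with P < 0.05 as significant.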

For series [7], the system named is Dobermans with CHF due to DCM. The experiment in a line: Randomized placebo-controlled survival trial in Dobermans with CHF due to DCM. The class given is in vivo, dog. Conditions: 50 mg twice daily plus standard therapies; 34 dogs; time to cardiac death.
The test system of series [8] is dogs with ventricular tachyarrhythmias. The experiment in a line: Echocardiogram and 5-minute ECG before and after oral sotalol. The class given is in vivo, dog.
Series [9] relates to dogs given PEG before colonoscopy. The experiment in a line: Anti-emetic before orogastric PEG administration. The class given is in vivo, dog. In outline:
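46 dogs with naturally occurring disease needed PEG bowel cleansing before colonoscopy. They were randomized to one of two anti-emetics given SC 30 minutes before orogastric-tube PEG at 66 ml/kg. PEG was repeated 2 hours later without repeating the anti-emetic. Administration was by or under supervision of blinded authors. Vomiting and regurgitation were recorded after each PEG dose.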

Series [10] is classed as in vivo, cats. The note with it: one 1.87 mg oral dose.
A further series deals with healthy beagles. The series can be described thus: Serum cPLI after high-dose prednisolone in healthy beagles. Type of series: in vivo, dog. Conditions: 4 mg/kg/day SC for 2 or 3 weeks; six beagles.
The subject of series [11] is dogs with idiopathic IMPA. The series can be described thus: Retrospective outcome of dogs with idiopathic IMPA. The note with it: dog, in vivo.
The test system of series [12] is dogs with pulmonic stenosis. The class given is in vivo, dog.
The subject of another series is canine leukocytes. The series can be described thus: LPS-stimulated leukocyte cytokine production in whole blood. Type of series: cell-based, dog. The note with it: 10^−7 M, 24 h. In outline: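 Blood from eight healthy adult dogs was incubated with test compound (10−7 M) or control for 24 h. Leukocytes were then stimulated with LPS, and TNF and IL-10 production were measured by a canine-specific multiplex assay.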

For the next series, the system named is RBCs. The experiment in a line: Lysis of canine RBCs by DMSO diluted in PBS. Type of series: cell-based, dog.
For series [13], the system named is platelet function (closure time).
In the next series the test system is platelet aggregation. Conditions: cats with cardiovascular disease already receiving clopidogrel, n = 3.
Series [14] has as its system fecal microbiota of healthy dogs. The series can be described thus: Fecal microbiota qPCR Dysbiosis Index after oral tylosin. Type of series: in vivo, dog. The note with it: 20 mg/kg q12 hr for 7 days. In outline:
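Ten healthy pet dogs were randomized double-blind to oral test compound at 20 mg/kg (n = 6) or placebo capsule (n = 4), given q12 hr for 7 days. Dogs stayed on their usual diet. Fecal samples were taken on days 0, 7, 10, 21 and 63, and a fecal score (1–7) was recorded daily during dosing.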
(In general: Quantitative PCR measures a nucleic acid by following its amplification.)

In another series the test system is canine complement. The class given is biochemical, dog. Conditions: dose curves, at the doses evaluated.
Setting [15] is: G2 MVMD, DIVEd/Ao less than 2.8.

Where two headings read alike, the source gives them in different places.

For “corticotropin (SYSMEHFRWGKPVGKKRRPVKVYPNGAEDESAEAFPLEF; Corticotropin; UniProt P01189 138-176, looked up) [Acthelea]”, the post-ACTH serum cortisol in series [1] (control group, 5 healthy dogs, 60 minute post IV) was determined as 9.00 ± 0.71 µg/dL. For the same molecule, the “after ACTH serum cortisol” value in series [1] (treated group, 10 dogs with hyperadrenocorticism on trilostano) turned out to be 7.90 ± 2.1 µg/dL.

In the case of `CC(CCc1ccc(O)cc1)NCCc1ccc(O)c(O)c1` (centres unmarked) [dobutamine], the “difference between pre and post stress EF%” value in [2] (G1 control group) is given as 0.25 ± 0.08; in series [2] (setting [15]), 0.30 ± 0.08; in series [2] (G3 MVMD, DIVEd/Ao above 2.8) it was 0.13 ± 0.09. For the same molecule, the “difference between pre and post stress FS%” value in series [2] (G1 control group, 5 then 10 μg/kg/minute infusion) is reported as 0.44 ± 0.14; in series [2] (setting [15]), 0.49 ± 0.13; in series [2] (G3 MVMD, DIVEd/Ao above 2.8), 0.19 ± 0.14.

With `C[C@]12C=CC(=O)C=C1CC[C@@H]1[C@@H]2C(=O)C[C@@]2(C)[C@H]1CC[C@]2(O)C(=O)CO` [P, prednisone], the “dogs with endoscopic lesions” value with healthy dogs is 1/3.

As to `CC(C)(C)C(=O)OCC(=O)[C@H]1CC[C@H]2[C@@H]3CCC4=CC(=O)CC[C@]4(C)[C@H]3CC[C@]12C` [DOCP], in [3] (12 dogs, range 1-29 days), the “median time between the DOCP and CHF” value came to 11 days. In addition, the “Median survival after the onset of CHF” value in [3] (HA/DOCP group) is 953 days.

Take `CN(C)C(=N)N=C(N)N` [metformin]: the “activity in the presence of MCT1 and MCT4 small molecule inhibitors” value in series [4] was “Synergistic activity”.

As to `Cc1[nH]c(/C=C2\C(=O)Nc3ccc(F)cc32)c(C)c1C(=O)NCCN1CCCC1` [toceranib], the “dogs experiencing adverse events” value in series [5] (16/28, majority Grade 1 or 2 gastrointestinal toxicities) is given as 57%. Further, the “Clinical benefit (CB)” value in [5] (all dogs, 26/28) was 93%; in [5] (dogs with gross disease, 5/7), 71%; in series [5] (dogs with microscopic disease), 21/21.

Consider Insulin glargine [Toujeo], for which, in [6], the “dogs with peakless time-action profile” value is listed as 4/8; the “duration of action, median” value came to 16.3 h; the “peak of action, median” value stood at 6.3 h. In series [6] (8 healthy dogs), the “Median onset of action” value was determined as 4.0 h.

On to `COc1cccc2c1C(=O)c1c(O)c3c(c(O)c1C2=O)C[C@@](O)(C(=O)CO)C[C@@H]3O[C@H]1C[C@H](N)[C@H](O)[C@H](C)O1` [doxorubicin], for which the “activity in the presence of MCT1 and MCT4 small molecule inhibitors” value in series [4] is “Synergistic activity”.

For the molecule `CC(=O)Oc1ccccc1C(=O)O` [A, aspirin], the “dogs classified as responders based on PFA closure times” value is recorded as 2/3 in the series with platelet function (day 14) and 1/3 in the series with platelet function (day 28). Further, the “dogs with endoscopic lesions” value with healthy dogs is reported as 1/3.

Regarding `CC(=O)S[C@@H]1CC2=CC(=O)CC[C@]2(C)[C@H]2CC[C@@]3(C)[C@@H](CC[C@@]34CCC(=O)O4)[C@H]12` [spironolactone], in [7], the median survival time was 183 days.

With `CC(C)NCC(O)c1ccc(NS(C)(=O)=O)cc1` (centres unmarked) [sotalol], in [8] (2–3 hours post-sotalol), the “EF, mean percent change ± SD” value is −13 ± 16%; the “FS, mean percent change ± SD” value was −14 ± 11%; the “LVSA, mean percent change ± SD” value was −10 ± 12%. In series [8] (2–3 hours post-sotalol 2.5 ± 0.2 mg/kg PO, n = 27), the “heart rate, mean percent change ± SD” value was −18 ± 16%.

For the molecule `CCN(CC)CCNC(=O)c1cc(Cl)c(N)cc1OC` [metoclopramide], the incidence of regurgitation in series [9] (PEG Dose 1) was determined as 52.4%; in series [9] (PEG Dose 2), 31.6%. The incidence of vomiting in series [9] (PEG Dose 1, anti-emetic SC 30 minutes before) is listed as 23.8%; in series [9] (PEG Dose 2), 21.1%.

As for `CN1CCN2c3ncccc3Cc3ccccc3C2C1` (centres unmarked) [mirtazapine], the “AUC, liver disease cats versus AMC cats” value in series [10] is on record as “not significantly different”.

On to `C[C@]12C=CC(=O)C=C1CC[C@@H]1[C@@H]2[C@@H](O)C[C@@]2(C)[C@H]1CC[C@]2(O)C(=O)CO` [prednisolone], for which the “serum cPL concentration after versus before treatment” value in the series with healthy beagles was “significantly higher after than before treatment”. Moreover, in [11], the “dogs relapsed during tapering of medication” value is reported as 13/23 and the median treatment duration is reported as 397 days.

Regarding `Oc1ccc2c(c1)[C@@]13CCCC[C@@]1(O)[C@@H](C2)N(CC1CCC1)CC3` [butorphanol], the “heart rate, mean %change ± SD” value in series [12] (5 minutes post-butorphanol 0.2–0.25 mg/kg IV, n = 18 dogs) is listed as −21% ± 16.

Consider `CC(C)NCC(O)COc1ccc(CC(N)=O)cc1` (centres unmarked) [atenolol], for which, in series [12] (2–3 weeks post-atenolol 1–1.5 mg/kg q12), the “maxPG, mean %change ± SD” value was −15% ± 9. In addition, in [12] (2–3 weeks post-atenolol 1–1.5 mg/kg q12, n = 18), the “heart rate, mean %change ± SD” value is −17% ± 13. Moreover, the “Percent change in VTI ratio” value in [12] (post-atenolol) was 6% ± 12.

Take `C=C1/C(=C\C=C2/CCC[C@]3(C)[C@@H]([C@H](C)CCCC(C)(C)O)CC[C@@H]23)C[C@@H](O)C[C@@H]1O` [calcitriol]: the “LPS-stimulated IL-10 production, mean±SD” value in the series with canine leukocytes (control 551 ± 323) is reported as 791 ± 386 pg/mL. The “LPS-stimulated leukocyte TNF production, mean±SD” value with canine leukocytes (eight dogs, control 1694 ± 1023) is recorded as 823 ± 862 pg/mL.

For the molecule `C[S+](C)[O-]` [DMSO], the “lysis of RBCs” value in the series with RBCs (10, 20, 70 and 80% DMSO) was “no hemolysis”; with RBCs (30, 40 and 90% DMSO) it was “mild hemolysis”; in the series on RBCs (50 and 100% DMSO), “moderate hemolysis”; in the series on RBCs (60% DMSO (diluted in PBS)), “marked hemolysis”.

For the molecule `COC(=O)[C@H](c1ccccc1Cl)N1CCc2sccc2C1` [clopidogrel], the “PFA-P2Y Closure Time” value in series [13] (cats already receiving clopidogrel, n = 6) is > 300 s; in series [13] (test repeated while receiving clopidogrel, n = 1), > 300 s. In addition, the “dogs classified as responders based on PFA closure times” value with platelet function (day 14) and in the series with platelet function (day 28) was 3/3 each time. Also, the “PW-AA %Aggregation” value in the series with platelet aggregation is reported as 4–19%. Moreover, the “dogs with endoscopic lesions” value with healthy dogs is 0/3.

Take `CC[C@H]1OC(=O)C[C@@H](O)[C@H](C)[C@@H](O[C@@H]2O[C@H](C)[C@@H](O[C@H]3C[C@@](C)(O)[C@@H](O)[C@H](C)O3)[C@H](N(C)C)[C@H]2O)[C@@H](CC=O)C[C@@H](C)C(=O)/C=C/C(C)=C/[C@@H]1CO[C@@H]1O[C@H](C)[C@@H](O)[C@@H](OC)[C@H]1OC` [tylosin]: in series [14], the development of diarrhea result is “None of the dogs in either group developed diarrhea”. Also, the “Dysbiosis Index, median” value in series [14] (day 7, 6 dogs, day 0 −6.5) worked out at 2.9.

B1: C1‐INH: human recombinant C1-esterase Inhibitor (protein, UniProt P05155 23-500, looked up)
Plasma protease C1 inhibitor: NPNATSSSSQDPESLQDRGEGKVATTVISKMLFVEPILEVSSLPTTNSTTNSATKITANTTDEPTTQPTTEPTTQPTIQPTQPTTQLPTDSPTQPTTGSFCPGPVTLCSDLESHSTEAVLGDALVDFSLKLYHAFSAMKKVETNMAFSPFSIASLLTQVLLGAGENTKTNLESILSYPKDFTCVHQALKGFTTKGVTSVSQIFHSPDLAIRDTFVNASRTLYSSSPRVLSNNSDANLELINTWVAKNTNNKISRLLDSLPSDTRLVLLNAIYLSAKWKTTFDPKKTRMEPFHFKNSVIKVPMMNSKKYPVAHFIDQTLKAKVGQLQLSHNLSLVILVPQNLKHRLEDMEQALSPSVFKAIMEKLEMSKFQPTLLTLPRIKVTTSQDMLSIMEKLEFFDFSYDLNLCGLTEDPDLQVSAMQHQTVLELTETGVEAAAASAISVARTLLVFEVQQPFLFVLWDQQHKFPVFMGRVYDPRA
As for B1, the “inhibition of canine complement-mediated hemolysis” value with canine complement is “dose‐dependent inhibition”.

For the origin of these results see publication PMC5508335 (Journal of Veterinary Internal Medicine, 2017).
